Measured values of several laboratories.
Target: Serine/threonine-protein kinase PLK3 (PLK3, Homo sapiens, UniProt Q9H4B4)

`CC(=O)N1CCC(c2ccc(C(=O)NC3=NCCN3)cc2C(F)(F)F)CC1` gave a remaining binding of 78% (cell-free assay, competition with immobilised ligand; 1 µM).
`C=CC(=O)N1CCC(C(=O)NCC(=O)N2CCN(c3nc(-c4cnc(N)nc4C(F)F)nc(N4CCOCC4)n3)CC2)CC1` has a remaining binding of 58% (binding, competition with immobilised ligand; 1 µM).
With `O=C(NCCCN1CCOCC1)c1ccc(Nc2nccc(-c3cc4ccccc4s3)n2)cc1` the remaining binding was 42% (binding, competition with immobilised ligand; 1 µM).
`COc1ccnn2ncc(-c3ccnc(N(C)C)n3)c12` gave a remaining binding of 75% (binding; 1 µM).
The remaining binding of `NS(=O)(=O)c1cc(NC(=O)Cc2ccccc2)ccc1Oc1cccc(Cl)c1` is reported as 87% (cell-free assay, competition with immobilised ligand; 1 µM).
For `C[C@@H]1CN(c2ccc3ncc(-c4ccc5[nH]nc(C6CC6)c5c4)n3n2)C[C@H](C)O1`, the remaining binding was 98% (binding, competition with immobilised ligand; 0.5 µM).
`CN(CCCC(F)(F)F)c1nccc(-c2cnn3ncccc23)n1` gave a remaining binding of 100% (binding; 1 µM).
`CS(=O)(=O)c1cc(C2(NC(=O)c3cncc4c3cnn4-c3ccc(F)cc3)CC2)ccn1` has a remaining binding of 68% (cell-free assay, competition with immobilised ligand; 1 µM).
With `C[C@@H]1CCN(c2nccc(-c3cnn4ncccc34)n2)C1` the remaining binding was 88% (binding; 1 µM).
`O=C(NCCCN1CCOCC1)c1ccc(Nc2ncc(Cl)c(-c3ccc(Cl)s3)n2)cc1` has a remaining binding of 7.8% (binding, competition with immobilised ligand; 1 µM).
`C[C@@H](c1ccc(-n2cnc3c(N)ncnc32)cc1)N1CCc2nn(C)c(Cc3ccccc3)c2C1=O` has a remaining binding of 76% (binding, competition with immobilised ligand; 0.1 µM).
The remaining binding of `CN([C@@H]1CCc2c(CC(=O)O)c3ccccc3n2C1)S(=O)(=O)c1ccc(F)cc1` is reported as 85% (cell-free assay, competition with immobilised ligand; 1 µM).
The remaining binding of `N[C@H]1CCN(c2nccc(-c3cnn4ncccc34)n2)C1` is reported as 83% (binding; 1 µM).
With `COc1cnc(Nc2cccc(S(N)(=O)=O)c2)nc1N1CCN(c2ccccc2)C(=O)C1` the remaining binding was 63% (binding, competition with immobilised ligand; 1 µM).
For `O=C(Nc1c[nH]nc1C(=O)NC1CCNCC1)c1cc(F)cc(F)c1`, the remaining binding was 86% (binding, competition with immobilised ligand; 1 µM).
With `O=C(O)c1cc(-c2ccc(C3CCNCC3)cc2)c2ccc(-c3ccc(C(F)(F)F)cc3)cc2c1` the remaining binding was 100% (cell-free assay, competition with immobilised ligand; 1 µM).
For `Nc1ncc2c(n1)-c1c([nH]c3ccc(C#CC4CC4)cc13)CCCC2`, the remaining binding was 99% (binding, competition with immobilised ligand; 1 µM).
With `c1cnn2ncc(-c3ccnc(N4CCC45COC5)n3)c2c1` the remaining binding was 79% (binding; 1 µM).
For `FC(F)(F)Oc1cccc(-c2cnc3ccc(-c4ccncc4)nn23)c1`, the remaining binding was 63% (cell-free assay, competition with immobilised ligand; 5 µM).
For `CN(C)c1ncc(F)c(-c2cnn3ncccc23)n1`, the remaining binding was 79% (binding; 1 µM).
With `CN(C)c1ncnc(-c2ccc3nc(Nc4cc(CN5CCN(C(=O)CC(F)(F)F)CC5)ccn4)[nH]c3c2)c1Cl` the remaining binding was 100% (cell-free assay, competition with immobilised ligand; 1 µM).
With `O=C(c1ccc(Nc2ncc(Cl)c(-c3cc4ccccc4s3)n2)cc1)N1CCC(N2CCCC2)CC1` the remaining binding was 58% (binding, competition with immobilised ligand; 1 µM).
For `C[C@H](NC(=O)c1cnc2n1[C@](C)(Cc1ccc(C#N)cc1)C(=O)N2c1cc(Cl)c(F)c(Cl)c1)C(=O)NC1(c2ccccn2)CC1`, the remaining binding was 81% (cell-free assay, competition with immobilised ligand; 1 µM).
For `CC(C)(C)c1ccc(-c2nc(CBr)nn2-c2cccc(O)c2)cc1`, the remaining binding was 98% (cell-free assay, competition with immobilised ligand; 10 µM).
